Data: paper PMC8055291 (Journal of Inflammation Research, 2021)

Legend:
Assay in all cases: SPR analysis
Assay type in all cases: binding
[1] = target: mitogen-activated protein kinase (MAPK1) (Homo sapiens, UniProt P28482); conditions: for kon: read-out: Ka (association rate constant); for koff: read-out: Kd (dissociation rate constant)
How it was run: (§1)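 Each protein was amine-coupled to the chip after NHS/EDC (1:1, v/v) activation, at 14,874 RU (MMP-9), 11,000 RU (MAPK1), 11,800 RU (NFKB1) and 11,000 RU (TNF-α). A reference channel was activated and blocked without protein. Analytes flowed at 30 μL/min, with 60 s association and 120 s dissociation. Curves were fitted with 1:1 Langmuir and steady-state affinity models to give Ka, Kd and KD.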

[2] = target: matrix metalloproteinase-9 (MMP-9) (Homo sapiens, UniProt P14780)
Sequence of matrix metalloproteinase-9 (MMP-9) (P14780 94-707): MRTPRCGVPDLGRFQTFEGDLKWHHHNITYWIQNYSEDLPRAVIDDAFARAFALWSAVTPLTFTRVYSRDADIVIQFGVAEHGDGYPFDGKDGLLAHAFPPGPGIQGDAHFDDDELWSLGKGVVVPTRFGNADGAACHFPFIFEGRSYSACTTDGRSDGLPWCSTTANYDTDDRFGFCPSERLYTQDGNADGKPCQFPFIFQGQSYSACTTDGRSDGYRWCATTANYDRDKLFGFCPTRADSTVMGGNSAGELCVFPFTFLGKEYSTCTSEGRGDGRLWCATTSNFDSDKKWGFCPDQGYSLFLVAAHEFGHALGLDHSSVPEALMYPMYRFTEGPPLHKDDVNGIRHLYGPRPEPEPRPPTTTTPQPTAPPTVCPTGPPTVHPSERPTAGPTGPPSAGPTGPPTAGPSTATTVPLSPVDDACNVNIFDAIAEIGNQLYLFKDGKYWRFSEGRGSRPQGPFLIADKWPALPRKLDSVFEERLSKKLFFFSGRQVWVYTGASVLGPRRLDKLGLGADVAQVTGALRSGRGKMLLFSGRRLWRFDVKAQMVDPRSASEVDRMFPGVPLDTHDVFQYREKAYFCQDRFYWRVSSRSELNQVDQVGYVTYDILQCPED
How it was run: as §1

[3] = target: tumor necrosis factor (TNF-α) (Homo sapiens, UniProt P01375)
Sequence of tumor necrosis factor (TNF-α) (P01375 77-233 limits assumed): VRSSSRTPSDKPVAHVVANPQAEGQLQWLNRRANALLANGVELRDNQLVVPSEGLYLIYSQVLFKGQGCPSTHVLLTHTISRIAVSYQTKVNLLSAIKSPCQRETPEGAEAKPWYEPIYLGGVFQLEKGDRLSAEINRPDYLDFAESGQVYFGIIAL
How it was run: as §1

[4] = target: T1, nuclear factor kappa B (NFKB1) (Homo sapiens, UniProt P19838)
T1 sequence (P19838 1-968): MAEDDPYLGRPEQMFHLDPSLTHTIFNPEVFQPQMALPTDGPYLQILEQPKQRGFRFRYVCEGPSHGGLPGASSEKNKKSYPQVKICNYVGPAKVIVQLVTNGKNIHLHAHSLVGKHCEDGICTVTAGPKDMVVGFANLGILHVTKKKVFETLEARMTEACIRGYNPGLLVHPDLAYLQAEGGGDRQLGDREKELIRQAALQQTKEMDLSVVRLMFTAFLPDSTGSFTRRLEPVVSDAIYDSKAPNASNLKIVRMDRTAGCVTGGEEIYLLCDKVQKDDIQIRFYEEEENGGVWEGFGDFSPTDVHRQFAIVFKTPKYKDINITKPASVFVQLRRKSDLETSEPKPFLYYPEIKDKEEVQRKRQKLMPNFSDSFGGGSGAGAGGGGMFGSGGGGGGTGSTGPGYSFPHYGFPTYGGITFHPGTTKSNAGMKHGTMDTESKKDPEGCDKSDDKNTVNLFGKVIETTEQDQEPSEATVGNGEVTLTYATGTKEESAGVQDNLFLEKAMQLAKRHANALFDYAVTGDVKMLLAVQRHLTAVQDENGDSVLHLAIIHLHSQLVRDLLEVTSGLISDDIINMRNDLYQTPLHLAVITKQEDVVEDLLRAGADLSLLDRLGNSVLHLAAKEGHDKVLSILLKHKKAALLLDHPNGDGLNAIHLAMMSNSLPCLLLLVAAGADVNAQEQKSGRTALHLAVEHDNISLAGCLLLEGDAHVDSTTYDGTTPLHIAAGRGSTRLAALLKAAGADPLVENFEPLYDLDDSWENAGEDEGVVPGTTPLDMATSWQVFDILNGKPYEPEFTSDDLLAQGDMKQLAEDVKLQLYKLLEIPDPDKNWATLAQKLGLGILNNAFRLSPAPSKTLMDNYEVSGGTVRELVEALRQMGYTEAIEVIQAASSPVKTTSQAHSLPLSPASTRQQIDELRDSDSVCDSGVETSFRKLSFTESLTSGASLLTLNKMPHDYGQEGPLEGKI
How it was run: as §1

Sequence of mitogen-activated protein kinase (MAPK1) (P28482 whole entry): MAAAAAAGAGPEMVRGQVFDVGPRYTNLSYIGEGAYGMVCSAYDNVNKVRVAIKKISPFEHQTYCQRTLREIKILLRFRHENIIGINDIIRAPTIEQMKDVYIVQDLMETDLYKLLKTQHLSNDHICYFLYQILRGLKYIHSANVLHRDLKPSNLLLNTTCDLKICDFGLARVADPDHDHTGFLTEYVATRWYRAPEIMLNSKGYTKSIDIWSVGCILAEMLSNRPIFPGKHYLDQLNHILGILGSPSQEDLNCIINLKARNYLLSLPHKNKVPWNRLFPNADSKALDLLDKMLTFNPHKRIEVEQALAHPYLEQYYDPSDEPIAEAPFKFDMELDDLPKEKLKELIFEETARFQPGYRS

Structure (SMILES) | Kd [1] | kon [1] | koff [1] | Kd [2] | also measured
CC(C)=CCc1cc2c(cc1O)O[C@H](c1ccc(O)cc1)CC2=O [Bavachin] | 26.6 µM | 9290 M⁻¹ s⁻¹ | 0.247 s⁻¹ | – | –
O=C(/C=C/c1ccc(O[C@@H]2O[C@H](CO)[C@@H](O)[C@H](O)[C@H]2O)cc1)c1ccc(O)cc1O [Isoliquiritin] | – | – | – | 2.7 µM | Kd [3]: 3.6 µM
COc1ccc(-c2coc3cc(O[C@@H]4O[C@H](CO)[C@@H](O)[C@H](O)[C@H]4O)ccc3c2=O)cc1 [Ononin] | 41.4 µM | – | – | – | –
COc1cc2c(cc1CC=C(C)C)C(=O)C[C@@H](c1ccc(O)cc1)O2 [Bavachinin A] | 6.05 µM | – | – | – | –
COc1ccc(-c2coc3cc(O)ccc3c2=O)cc1 [Formononetin] | – | – | – | – | Kd [4]: 32.5 µM
O=C1C[C@@H](c2ccc(O[C@@H]3O[C@H](CO)[C@@H](O)[C@H](O)[C@H]3O)cc2)Oc2cc(O)ccc21 [Liquiritin] | 382 µM | 258 M⁻¹ s⁻¹ | 0.0984 s⁻¹ | 105 µM | kon ([2]; read-out: Ka (association rate constant)): 251 M⁻¹ s⁻¹; koff ([2]; read-out: Kd (dissociation rate constant)): 0.0264 s⁻¹
